Test results from ChEMBL document CHEMBL4371012, “Development of Macrocyclic Peptides Containing Epoxyketone with Oral Availability as Proteasome Inhibitors” (J Med Chem, 2018).
The source made the active and inactive calls. The rule behind the calls is not given here.

Tests used:
[1] = target: T1, Proteasome Macropain subunit MB1 (Homo sapiens, UniProt P28074); assay: Inhibition of human 20S proteasome chymotrypsin-like activity using Suc-Leu-Leu-Val-Tyr-AMC as substrate pretreated for 15 mins followed by substrate addition by fluorescence assay
T1 sequence (P28074 whole entry): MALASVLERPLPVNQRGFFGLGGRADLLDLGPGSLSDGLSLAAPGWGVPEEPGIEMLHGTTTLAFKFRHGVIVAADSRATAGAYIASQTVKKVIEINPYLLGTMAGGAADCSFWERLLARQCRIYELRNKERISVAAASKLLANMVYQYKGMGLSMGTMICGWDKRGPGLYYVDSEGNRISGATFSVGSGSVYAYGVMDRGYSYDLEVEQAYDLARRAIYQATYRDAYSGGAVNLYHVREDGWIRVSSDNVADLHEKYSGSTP

RPMI-8226 = assay: Antiproliferative activity against human RPMI8226 cells after 72 hrs by MTS assay; type: functional, cell-based; details: RPMI-8226, 72 h
MM1.S = assay: Antiproliferative activity against human MM1S cells after 72 hrs by MTS assay; type: functional, cell-based
MV4-11 = assay: Antiproliferative activity against human MV4-11 cells after 72 hrs by MTS assay; type: functional, cell-based; details: MV4-11, 72 h
[2] = Metabolic stability in mouse liver microsomes assessed as parent compound remaining at 100 uM after 30 mins by LC-MS/MS analysis; type: ADME, Microsome; details: read-out: Stability
Outline: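 After the microsomal incubation, the clear supernatant was analysed by ESI LC-MS. The read-out was the relative peak area of each parent compound.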

Mus musculus = assay: In vivo inhibition of 20S proteasome chymotrypsin-like activity in Balb/c mouse blood at 30 mg/kg, po measured at 2 to 24 hrs post dose using LLVY-AMC as substrate by fluorescence assay; type: functional, organism-based
Outline: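 BALB/c mice dosed orally in 0.5% CMC-Na vehicle. Blood was sampled at 2 and 24 h after dosing for proteasome chymotrypsin-like activity.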

[3] = Cmax in ICR mouse at 30 mg/kg, po via gavage by LC-MS/MS analysis; type: ADME, organism-based; design: dose 30 mg/kg, route oral; details: in vivo
[4] = Tmax in ICR mouse at 30 mg/kg, po via gavage by LC-MS/MS analysis; type: ADME, organism-based; details: in vivo
[5] = AUC (0 to t) in ICR mouse at 30 mg/kg, po via gavage after 1 hr by LC-MS/MS analysis; type: ADME, organism-based; design: time < 1 hr, dose 30 mg/kg, route oral; details: in vivo

- IC50 [1]: 14 nM
- IC50 (RPMI-8226): 3 nM
- IC50 (MM1.S): 1 nM
- IC50 (MV4-11): 3 nM
- remaining at 0.5 h, 100 µM [2]: 92%
- Cmax [3]: 92 ng/mL
- Tmax [4]: 13.2 min
- AUC(0-t) at 1 h [5]: 58 ng·h/mL
SMILES: COC[C@@H]1NC(=O)c2nccn2CCCCCCOC[C@@H](C(=O)N[C@@H](Cc2ccccc2)C(=O)[C@@]2(C)CO2)NC1=O
- inhibition (Mus musculus): Active
